Columns and labels:
Rattus norvegicus [1] = assay: Tested for distribution of radioactivity in female rat tissue at 6 hr after intravenous administration in ovaries; type: ADME, organism-based; details: in vivo
Procedure, shortened: (§1)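 Female Fischer 344 rats (160–180 g), food and water ad libitum. Se-75-labeled steroid dissolved in EtOH, formulated in Tween 80–EtOH–saline; 5–10 μCi in 1 mL injected into a lateral tail vein under light Et₂O anesthesia. At each time point, 3 rats killed by decapitation under Et₂O. Organs rinsed with saline, blotted, weighed and gamma counted. Values are % dose/g, mean and range.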

Rattus norvegicus [2] = assay: Tested for distribution of radioactivity in female rat tissue at 14d ay after intravenous administration in blood; type: ADME, organism-based; details: in vivo
Procedure, shortened: (§2)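 Female Fischer 344 rats (160–180 g), food and water ad libitum, received 5–10 μCi i.v. via lateral tail vein (1 mL Tween 80–EtOH–saline) under light Et₂O anesthesia. At each time they were anesthetized and decapitated, and organs were rinsed in saline, blotted, weighed and gamma counted. Values are % dose/g, mean and range of 3 rats.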

Rattus norvegicus [3] = assay: Tested for distribution of radioactivity in female rat tissue at 14d ay after intravenous administration in ovaries; type: ADME, organism-based; details: in vivo; procedure, shortened: as §2
Rattus norvegicus [4] = assay: Tested for distribution of radioactivity in female rat tissue at 3 day after intravenous administration in liver; type: ADME, organism-based; details: in vivo, 72 h; procedure, shortened: as §2
Homo sapiens [5] = organism: Homo sapiens; assay: Adsorbed radiation dose value was calculated to human adrenals; type: functional, Adrenal gland
Procedure, shortened: (§3)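 Human absorbed radiation dose estimated by the standard MIRD method from rat tissue distribution (% dose/g, 1 h–21 days) and excretion data. Excretion came from three individually caged female rats, with urine and feces collected daily over 21 days.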

Rattus norvegicus [6] = assay: Tested for distribution of radioactivity in female rat tissue at 6 hr after intravenous administration in kidney; type: ADME, organism-based; details: in vivo; procedure, shortened: as §2
Rattus norvegicus [7] = assay: Tested for distribution of radioactivity in female rat tissue at 7 day after intravenous administration in adrenal; type: ADME, organism-based; details: in vivo, 168 h; procedure, shortened: as §1
Rattus norvegicus [8] = assay: Tested for distribution of radioactivity in female rat tissue at 24 hr r after intravenous administration in ovaries; type: ADME, organism-based; details: in vivo; procedure, shortened: as §2
Rattus norvegicus [9] = assay: Tested for distribution of radioactivity in female rat tissue at 7 day after intravenous administration in kidney; type: ADME, organism-based; details: in vivo, 168 h; procedure, shortened: as §1
Rattus norvegicus [10] = assay: Tested for distribution of radioactivity in female rat tissue at 3 day after intravenous administration in kidney; type: ADME, organism-based; details: in vivo, 72 h; procedure, shortened: as §2
Homo sapiens [11] = organism: Homo sapiens; assay: Adsorbed radiation dose value was calculated to human total body; type: functional; procedure, shortened: as §3
[12] = Adrenal/Tissue ratio calculated from percent dose per gram of tissue determined after 1 day intravenous administration from spleen; type: functional
Procedure, shortened: (§4)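 Female Fischer 344 rats (160–180 g), fed ad libitum. Steroid dissolved in EtOH, formulated in Tween 80–EtOH–saline, 5–10 μCi in 1 mL given into a lateral tail vein under light Et₂O anesthesia. Organs removed 1 day post-injection, rinsed, blotted, weighed and gamma counted, 3 rats per time point. Ratios taken from adrenal vs tissue % dose/g.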

Rattus norvegicus [13] = assay: Tested for distribution of radioactivity in female rat tissue at 6 hr after intravenous administration in adrenal; type: ADME, organism-based; details: in vivo; procedure, shortened: as §2
Rattus norvegicus [14] = assay: Tested for distribution of radioactivity in female rat tissue at 6 hr after intravenous administration in liver; type: ADME, organism-based; details: in vivo; procedure, shortened: as §2
Rattus norvegicus [15] = assay: Tested for distribution of radioactivity in female rat tissue at 24 hr r after intravenous administration in liver; type: ADME, organism-based; details: in vivo; procedure, shortened: as §2
[16] = Adrenal/Tissue ratio calculated from percent dose per gram of tissue determined after 1 day intravenous administration from liver; type: functional; procedure, shortened: as §4
Rattus norvegicus [17] = assay: Tested for distribution of radioactivity in female rat tissue at 14d ay after intravenous administration in adrenal; type: ADME, organism-based; details: in vivo; procedure, shortened: as §2
Rattus norvegicus [18] = assay: Tested for distribution of radioactivity in female rat tissue at 24 hr r after intravenous administration in kidney; type: ADME, organism-based; details: in vivo; procedure, shortened: as §2
Rattus norvegicus [19] = assay: Tested for distribution of radioactivity in female rat tissue at 7 day after intravenous administration in ovaries; type: ADME, organism-based; details: in vivo, 168 h; procedure, shortened: as §1
Homo sapiens [20] = organism: Homo sapiens; assay: Adsorbed radiation dose value was calculated to human pancreas; type: functional; procedure, shortened: as §3
Rattus norvegicus [21] = assay: Tested for distribution of radioactivity in female rat tissue at 18 hr after intravenous administration in ovaries; type: ADME, organism-based; details: in vivo; procedure, shortened: as §2
Homo sapiens [22] = organism: Homo sapiens; assay: Adsorbed radiation dose value was calculated to human small intestine; type: functional; procedure, shortened: as §3
Rattus norvegicus [23] = assay: Tested for distribution of radioactivity in female rat tissue at 14d ay after intravenous administration in kidney; type: ADME, organism-based; details: in vivo; procedure, shortened: as §2
Rattus norvegicus [24] = assay: Tested for distribution of radioactivity in female rat tissue at 1 hr after intravenous administration in kidney; type: ADME, organism-based; details: in vivo; procedure, shortened: as §2
Homo sapiens [25] = organism: Homo sapiens; assay: Adsorbed radiation dose value was calculated to human lungs; type: functional; procedure, shortened: as §3
Rattus norvegicus [26] = assay: Tested for distribution of radioactivity in female rat tissue at 6 hr after intravenous administration in blood; type: ADME, organism-based; details: in vivo; procedure, shortened: as §2
Rattus norvegicus [27] = assay: Tested for distribution of radioactivity in female rat tissue at 21 day after intravenous administration in blood; type: ADME, organism-based; details: in vivo, 504 h; procedure, shortened: as §2
Rattus norvegicus [28] = assay: Tested for distribution of radioactivity in female rat tissue at 3 day after intravenous administration in blood; type: ADME, organism-based; details: in vivo, 72 h; procedure, shortened: as §2

CC(C)[Se]CCC[C@H](C)[C@H]1CC[C@H]2[C@@H]3CC=C4C[C@@H](O)CC[C@]4(C)[C@H]3CC[C@]12C
Dose/g (Rattus norvegicus [1]): 4.95% | Dose/g (Rattus norvegicus [2]): 0.16% | Dose/g (Rattus norvegicus [3]): 2.83% | Dose/g (Rattus norvegicus [4]): 0.99% | Dose (Homo sapiens [5]): 30 rd mCi-1 | Dose/g (Rattus norvegicus [6]): 1.69% | Dose/g (Rattus norvegicus [7]): 29.5% | Dose/g (Rattus norvegicus [8]): 5.29% | Dose/g (Rattus norvegicus [9]): 1.34% | Dose/g (Rattus norvegicus [10]): 1.48% | Dose (Homo sapiens [11]): 1.8 rd mCi-1 | Ratio [12]: 19.2 | Dose/g (Rattus norvegicus [13]): 35.61% | Dose/g (Rattus norvegicus [14]): 4.93% | Dose/g (Rattus norvegicus [15]): 1.76% | Ratio [16]: 27.1 | Dose/g (Rattus norvegicus [17]): 18.23% | Dose/g (Rattus norvegicus [18]): 1.59% | Dose/g (Rattus norvegicus [19]): 3.82% | Dose (Homo sapiens [20]): 3.4 rd mCi-1 | Dose/g (Rattus norvegicus [21]): 6.12% | Dose (Homo sapiens [22]): 3.5 rd mCi-1 | Dose/g (Rattus norvegicus [23]): 0.91% | Dose/g (Rattus norvegicus [24]): 1.31% | Dose (Homo sapiens [25]): 3.2 rd mCi-1 | Dose/g (Rattus norvegicus [26]): 2.08% | Dose/g (Rattus norvegicus [27]): 0.11% | Dose/g (Rattus norvegicus [28]): 0.38%

From ChEMBL document CHEMBL1122384, “Synthesis and evaluation of 24-(isopropyl[75Se]seleno)chol-5-en-3 beta-ol” (J Med Chem, 1983)
